ChEMBL document CHEMBL5357066, “Development of Novel Membrane Disrupting Lipoguanidine Compounds Sensitizing Gram-Negative Bacteria to Antibiotics” (ACS Med Chem Lett, 2024)
≈ marks a conversion by molar mass, not a printed value.

How the values were obtained:
Pseudomonas aeruginosa [1] = experiment: Synergistic antibacterial activity against Pseudomonas aeruginosa NCTC 13437 assessed as rifampicin MIC at <=0.25 times MIC incubated for overnight by microbroth dilution checkerboard assay; format: functional
Method in brief: (§1)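 Checkerboard microdilution in Tryptic Soy Broth, run like the MIC assay. Overnight TSB cultures were back-diluted to OD 0.01 and added 1:1 to the combined two-fold series of both agents, then incubated overnight at 37 °C. Growth/no-growth was called at <0.1 OD600. MICs alone were read on the same plates. FIC index came from the most synergistic well; three independent repeats, mean ± SD.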

Acinetobacter baumannii [2] = experiment: Synergistic antibacterial activity against Acinetobacter baumannii ATCC 17978 assessed as rifampicin MIC at <=0.25 times MIC incubated for overnight by microbroth dilution checkerboard assay; format: functional
Method in brief: (§2)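 Checkerboard microdilution under MIC conditions (TSB, overnight, 37 °C). Two-fold series of each agent were combined on one plate before bacteria were added, and single-agent MICs were measured on the same plate. FIC = sum of combination MIC/alone MIC for each agent, taken from the most synergistic well. Three independent repeats, mean ± SD. ≤0.5 was taken as strong synergy and 0.5–<1 as weak.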

Escherichia coli [3] = experiment: Synergistic antibacterial activity against Escherichia coli NCTC 12923 assessed as rifampicin MIC at <=0.25 times MIC incubated for overnight by microbroth dilution checkerboard assay; format: functional; method in brief: as §2
Acinetobacter baumannii [4] = experiment: Synergistic antibacterial activity against Acinetobacter baumannii AYE assessed as fold change in rifampicin MIC at <=0.25 times MIC incubated for overnight by microbroth dilution checkerboard assay relative to rifampicin alone; format: functional; method in brief: as §2
Acinetobacter baumannii [5] = experiment: Synergistic antibacterial activity against Acinetobacter baumannii ATCC 17978 assessed as fold change in rifampicin MIC at <=0.25 times MIC incubated for overnight by microbroth dilution checkerboard assay relative to rifampicin alone; format: functional; method in brief: as §2
Pseudomonas aeruginosa [6] = experiment: Synergistic antibacterial activity against Pseudomonas aeruginosa PAO1 assessed as fold change in rifampicin MIC at <=0.25 times MIC incubated for overnight by microbroth dilution checkerboard assay relative to rifampicin alone; format: functional; method in brief: as §1
Escherichia coli [7] = experiment: Synergistic antibacterial activity against Escherichia coli NCTC 12923 assessed as fold change in rifampicin MIC at <=0.25 times MIC incubated for overnight by microbroth dilution checkerboard assay relative to rifampicin alone; format: functional; method in brief: as §2
Klebsiella pneumoniae [8] = experiment: Synergistic antibacterial activity against Klebsiella pneumoniae NCTC 13368 assessed as fold change in rifampicin MIC at <=0.25 times MIC incubated for overnight by microbroth dilution checkerboard assay relative to rifampicin alone; format: functional
Method in brief: (§3)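 Checkerboard run under the MIC conditions (TSB, overnight, 37 °C). Antibiotic and lipoguanidine 2-fold series were combined on one plate before bacteria were added. Growth/no-growth was scored as for the MIC (<0.1 OD600). Single-agent MICs were measured on the same plates. Three independent repeats were done.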

Acinetobacter baumannii [9] = experiment: Synergistic antibacterial activity against Acinetobacter baumannii AYE assessed as rifampicin MIC at <=0.25 times MIC incubated for overnight by microbroth dilution checkerboard assay; format: functional; method in brief: as §2
Pseudomonas aeruginosa [10] = experiment: Synergistic antibacterial activity against Pseudomonas aeruginosa NCTC 13437 assessed as fold change in rifampicin MIC at <=0.25 times MIC incubated for overnight by microbroth dilution checkerboard assay relative to rifampicin alone; format: functional; method in brief: as §1
Klebsiella pneumoniae [11] = experiment: Synergistic antibacterial activity against Klebsiella pneumoniae NCTC 13368 assessed as rifampicin MIC at <=0.25 times MIC incubated for overnight by microbroth dilution checkerboard assay; format: functional; method in brief: as §2
Pseudomonas aeruginosa [12] = experiment: Synergistic antibacterial activity against Pseudomonas aeruginosa PAO1 assessed as rifampicin MIC at <=0.25 times MIC incubated for overnight by microbroth dilution checkerboard assay; format: functional; method in brief: as §1
Klebsiella pneumoniae [13] = experiment: Synergistic antibacterial activity against […] Klebsiella pneumoniae M6 assessed as rifampicin MIC at <=0.25 times MIC incubated for overnight by microbroth dilution checkerboard assay; format: functional; method in brief: as §3
Staphylococcus aureus [14] = experiment: Antibacterial activity against methicillin resistant Staphylococcus aureus USA 300 assessed as bacterial growth inhibition incubated for overnight by microbroth dilution method; format: functional
Method in brief: (§4)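 Microbroth dilution in Tryptic Soy Broth. DMSO stocks were diluted in TSB as 2-fold series. Overnight TSB cultures were back-diluted to OD 0.01 and mixed 1:1 with compound. Incubation was overnight at 37 °C. MIC is the lowest concentration with no visible growth (<0.1 OD600). DMSO at equivalent concentrations was checked.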

Pseudomonas aeruginosa [15] = experiment: Antibacterial activity against Pseudomonas aeruginosa NCTC 13437 assessed as bacterial growth inhibition incubated for overnight by microbroth dilution method; format: functional
Method in brief: (§5)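 Broth microdilution in Tryptic Soy Broth. DMSO stocks were diluted in TSB as 2-fold series. Overnight TSB cultures were back-diluted to OD 0.01 and mixed 1:1 with compound. Incubation was overnight at 37 °C. MIC was the lowest concentration without visible growth (<0.1 OD600). DMSO vehicle was checked at equivalent concentrations.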

Acinetobacter baumannii [16] = experiment: Antibacterial activity against Acinetobacter baumannii ATCC 17978 assessed as bacterial growth inhibition incubated for overnight by microbroth dilution method; format: functional; method in brief: as §5
Enterococcus faecium = experiment: Antibacterial activity against vancomycin resistant Enterococcus faecium NCTC 12204 assessed as bacterial growth inhibition incubated for overnight by microbroth dilution method; format: functional; method in brief: as §4
Acinetobacter baumannii [17] = experiment: Antibacterial activity against Acinetobacter baumannii AYE assessed as bacterial growth inhibition incubated for overnight by microbroth dilution method; format: functional; method in brief: as §5
Staphylococcus aureus [18] = experiment: Antibacterial activity against methicillin resistant Staphylococcus aureus NCTC 13616 assessed as bacterial growth inhibition incubated for overnight by microbroth dilution method; format: functional; method in brief: as §4
Staphylococcus aureus [19] = experiment: Antibacterial activity against methicillin sensitive Staphylococcus aureus ATCC 9144 assessed as bacterial growth inhibition incubated for overnight by microbroth dilution method; format: functional; method in brief: as §4
Klebsiella pneumoniae [20] = experiment: Antibacterial activity against ESBL Klebsiella pneumoniae NCTC 13368 assessed as bacterial growth inhibition incubated for overnight by microbroth dilution method
Escherichia coli [21] = experiment: Antibacterial activity against Escherichia coli NCTC 12923 assessed as bacterial growth inhibition incubated for overnight by microbroth dilution method; format: functional; method in brief: as §5
Klebsiella pneumoniae [22] = experiment: Antibacterial activity against Klebsiella pneumoniae M6 assessed as bacterial growth inhibition incubated for overnight by microbroth dilution method
Enterococcus faecalis [23] = experiment: Antibacterial activity against vancomycin sensitive Enterococcus faecalis NCTC 775 assessed as bacterial growth inhibition incubated for overnight by microbroth dilution method
Enterococcus faecalis [24] = experiment: Antibacterial activity against vancomycin resistant Enterococcus faecalis NCTC 12201 assessed as bacterial growth inhibition incubated for overnight by microbroth dilution method; format: functional; method in brief: as §4
Staphylococcus aureus [25] = experiment: Antibacterial activity against methicillin sensitive Staphylococcus aureus 1199B assessed as bacterial growth inhibition incubated for overnight by microbroth dilution method; format: functional; method in brief: as §4
Pseudomonas aeruginosa [26] = experiment: Antibacterial activity against Pseudomonas aeruginosa PAO1 assessed as bacterial growth inhibition incubated for overnight by microbroth dilution method; format: functional; method in brief: as §5

Row | SMILES | MIC (Pseudomonas aeruginosa [1]) | MIC (Acinetobacter baumannii [2]) | MIC (Escherichia coli [3]) | fold change (FC) (Acinetobacter baumannii [4]) | fold change (FC) (Acinetobacter baumannii [5]) | fold change (FC) (Pseudomonas aeruginosa [6]) | fold change (FC) (Escherichia coli [7]) | fold change (FC) (Klebsiella pneumoniae [8]) | MIC (Acinetobacter baumannii [9]) | fold change (FC) (Pseudomonas aeruginosa [10]) | MIC (Klebsiella pneumoniae [11]) | MIC (Pseudomonas aeruginosa [12]) | MIC (Klebsiella pneumoniae [13]) | also measured
1 | CCCCCCCCCCNC(=N)NCCCC(=O)O | 32 µg/mL | 2 µg/mL | 32 µg/mL | 0 | 0 | 0 | 0 | 0 | 8 µg/mL | 0 | 32 µg/mL | 32 µg/mL | 32 µg/mL | 
2 | CCCCCCCCCCNC(=N)NCCCCN(C)C | 0.5 µg/mL | ≤ 0.125 µg/mL | ≤ 0.125 µg/mL | >=4 | >=4 | >=4 | >=4 | >=4 | ≤ 0.125 µg/mL | >=4 | 1 µg/mL | 0.5 µg/mL | ≤ 0.125 µg/mL | 
3 | CCCCCCCCCCCC(=O)NCCCCN | 32 µg/mL | 4 µg/mL | 32 µg/mL | 0 | 0 | 0 | 0 | 0 | 32 µg/mL | 0 | 128 µg/mL | 64 µg/mL | 32 µg/mL | 
4 | CCCCCCCC/C=C\CCCCCCCCNC(=N)NCCCCCCCCNC(=N)N |  |  |  |  |  |  |  |  |  |  |  |  |  | MIC (Staphylococcus aureus [14]): 2 µg/mL (≈ 4.18 µM); MIC (Pseudomonas aeruginosa [15]): > 128 µg/mL; MIC (Acinetobacter baumannii [16]): 16 µg/mL (≈ 33.4 µM); MIC (Enterococcus faecium): 4 µg/mL (≈ 8.35 µM); MIC (Acinetobacter baumannii [17]): 16 µg/mL (≈ 33.4 µM); MIC (Staphylococcus aureus [18]): 4 µg/mL (≈ 8.35 µM); MIC (Staphylococcus aureus [19]): 4 µg/mL (≈ 8.35 µM); MIC (Klebsiella pneumoniae [20]): 128 µg/mL (≈ 267 µM); MIC (Escherichia coli [21]): 32 µg/mL (≈ 66.8 µM); MIC (Klebsiella pneumoniae [22]): 64 µg/mL (≈ 134 µM); MIC (Enterococcus faecalis [23]): 4 µg/mL (≈ 8.35 µM); MIC (Enterococcus faecalis [24]): 4 µg/mL (≈ 8.35 µM); MIC (Staphylococcus aureus [25]): 4 µg/mL (≈ 8.35 µM); MIC (Pseudomonas aeruginosa [26]): > 128 µg/mL
5 | CCCCCCCCCCCC(=O)NCCCC | 32 µg/mL | 4 µg/mL | 32 µg/mL | 0 | 0 | 0 | 0 | 0 | 16 µg/mL | 0 | 32 µg/mL | 32 µg/mL | 32 µg/mL | 
6 | CCCCCCCCCCCCCCCCCCNC(=O)NCCCCN | 16 µg/mL | 2 µg/mL | 16 µg/mL | 0 | 0 | 0 | 0 | 0 | 0.5 µg/mL | 0 | 32 µg/mL | 16 µg/mL | 16 µg/mL | 
7 | CCCCCCCC/C=C\CCCCCCCC(=O)NCCCCN | 64 µg/mL | 4 µg/mL | 32 µg/mL | 0 | 0 | 0 | 0 | 0 | 16 µg/mL | 0 | 32 µg/mL | 64 µg/mL | 64 µg/mL | 
